# According to ChEMBL document CHEMBL3091454, “Improved Cav2.2 Channel Inhibitors through a gem-Dimethylsulfone Bioisostere Replacement of a Labile Sulfonamide” (ACS Med Chem Lett, 2013):
# pEC50, pIC50: −log10 of the molar value.
# How the values were obtained:
# [1] = biological target: Voltage-dependent N-type calcium channel subunit alpha-1B (Homo sapiens, UniProt Q00975); assay: Inhibition of Cav2.2-mediated calcium influx in HEK cells by FLIPR assay; type: cell-based, HEK293
# Summary of the method: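 Cav2.2 calcium-influx FLIPR assay; compounds screened for percent inhibition at single concentration, active ones titrated for IC50; values averaged over n ≥ 3.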
# CYP3A4 = CYP3A4 (Homo sapiens, UniProt P08684); assay: Inhibition of CYP3A4 (unknown origin) at 10 uM relative to control; type: ADME
# Chain of CYP3A4 (P08684 whole entry): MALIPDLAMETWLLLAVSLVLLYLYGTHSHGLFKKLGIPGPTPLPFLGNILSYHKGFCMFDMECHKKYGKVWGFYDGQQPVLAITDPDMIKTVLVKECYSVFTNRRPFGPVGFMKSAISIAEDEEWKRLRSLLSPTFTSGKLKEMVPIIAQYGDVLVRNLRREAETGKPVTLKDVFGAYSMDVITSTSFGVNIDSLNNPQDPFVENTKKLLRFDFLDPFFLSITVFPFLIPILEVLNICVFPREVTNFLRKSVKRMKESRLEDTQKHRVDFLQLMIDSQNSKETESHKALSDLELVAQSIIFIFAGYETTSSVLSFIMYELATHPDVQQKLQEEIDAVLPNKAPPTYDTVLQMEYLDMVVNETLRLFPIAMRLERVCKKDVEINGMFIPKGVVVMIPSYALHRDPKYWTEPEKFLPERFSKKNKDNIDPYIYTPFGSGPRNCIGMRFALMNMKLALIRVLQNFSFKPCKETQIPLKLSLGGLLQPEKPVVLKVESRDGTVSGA
# [2] = biological target: T1, Nuclear receptor subfamily 1 group I member 2 (Homo sapiens, UniProt O75469); assay: Activation of PXR (unknown origin)
# T1 sequence (O75469 whole entry): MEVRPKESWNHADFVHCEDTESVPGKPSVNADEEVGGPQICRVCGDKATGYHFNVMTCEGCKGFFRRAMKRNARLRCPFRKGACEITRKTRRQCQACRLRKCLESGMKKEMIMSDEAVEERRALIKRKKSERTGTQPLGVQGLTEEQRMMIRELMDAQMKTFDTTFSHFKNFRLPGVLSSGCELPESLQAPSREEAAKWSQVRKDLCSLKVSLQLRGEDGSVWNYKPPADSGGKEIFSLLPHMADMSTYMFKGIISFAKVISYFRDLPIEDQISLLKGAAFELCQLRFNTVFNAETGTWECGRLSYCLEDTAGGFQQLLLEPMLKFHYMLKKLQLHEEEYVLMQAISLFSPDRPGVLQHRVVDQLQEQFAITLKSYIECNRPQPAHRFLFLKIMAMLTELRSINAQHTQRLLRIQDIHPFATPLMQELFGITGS
# hERG (KCNH2) = hERG (KCNH2) (Homo sapiens, UniProt Q12809); assay: Displacement of [35S]MK-499 from human ERG at 10 uM relative to control; conditions: probe [35S]MK-499
# Chain of hERG (KCNH2) (Q12809 whole entry): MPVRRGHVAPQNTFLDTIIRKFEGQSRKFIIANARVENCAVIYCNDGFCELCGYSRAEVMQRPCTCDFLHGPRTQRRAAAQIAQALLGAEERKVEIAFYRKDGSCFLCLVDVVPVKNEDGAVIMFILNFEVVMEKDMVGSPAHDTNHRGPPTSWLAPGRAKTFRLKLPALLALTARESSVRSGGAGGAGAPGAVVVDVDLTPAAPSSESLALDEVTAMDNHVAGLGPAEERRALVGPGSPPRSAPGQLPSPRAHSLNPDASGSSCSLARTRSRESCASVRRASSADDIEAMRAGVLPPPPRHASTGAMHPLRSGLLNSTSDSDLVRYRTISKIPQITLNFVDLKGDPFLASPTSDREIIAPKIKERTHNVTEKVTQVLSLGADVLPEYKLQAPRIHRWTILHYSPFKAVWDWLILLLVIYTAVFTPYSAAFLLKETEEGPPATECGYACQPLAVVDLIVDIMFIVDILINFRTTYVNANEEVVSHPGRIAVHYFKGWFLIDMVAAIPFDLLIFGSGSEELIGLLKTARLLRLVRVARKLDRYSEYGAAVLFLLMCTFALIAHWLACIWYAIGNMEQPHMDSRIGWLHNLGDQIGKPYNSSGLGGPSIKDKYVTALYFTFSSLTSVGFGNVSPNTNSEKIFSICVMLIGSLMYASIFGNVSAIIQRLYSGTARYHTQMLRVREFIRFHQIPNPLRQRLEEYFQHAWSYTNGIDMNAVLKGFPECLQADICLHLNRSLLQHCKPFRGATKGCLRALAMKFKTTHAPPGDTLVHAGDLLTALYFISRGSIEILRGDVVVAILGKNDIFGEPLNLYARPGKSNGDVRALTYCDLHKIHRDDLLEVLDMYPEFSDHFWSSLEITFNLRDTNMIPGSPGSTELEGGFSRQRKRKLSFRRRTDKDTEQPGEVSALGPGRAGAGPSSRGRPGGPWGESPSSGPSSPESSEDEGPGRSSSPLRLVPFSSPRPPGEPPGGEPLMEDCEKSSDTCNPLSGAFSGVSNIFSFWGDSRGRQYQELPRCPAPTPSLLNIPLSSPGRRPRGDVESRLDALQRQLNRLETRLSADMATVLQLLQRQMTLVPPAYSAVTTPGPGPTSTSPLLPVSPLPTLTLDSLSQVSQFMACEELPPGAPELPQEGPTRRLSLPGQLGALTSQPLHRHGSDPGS
# Summary of the method: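 hERG binding assessed by displacement of [35S]MK-499; percent inhibition at 10 μM test compound.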
# [3] = Metabolic stability in human liver microsomes assessed as compound remaining at 10 uM after 1 hr in presence of NADPH; type: ADME; conditions: read-out: Stability
# Summary of the method: (§1)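 Liver microsomes (rat or human) incubated with compound and NADPH for 1 h; percent of parent remaining. Table footnote gives 10 μM compound, 1 mM NADPH, 1 mg/mL protein; text gives 1 μM substrate, 1 mg/mL protein.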
# Liver microsome [4] = assay: Drug metabolism in human liver microsomes assessed as 3-(trifluoromethyl)-benzenesulfonamide level after 1 hr in presence of NADPH; type: ADME
# [5] = Metabolic stability in rat liver microsomes assessed as compound remaining at 10 uM after 1 hr in presence of NADPH; type: ADME; conditions: read-out: Stability; summary of the method: as §1
# Liver microsome [6] = assay: Drug metabolism in rat liver microsomes assessed as 3-(trifluoromethyl)-benzenesulfonamide level after 1 hr in presence of NADPH; type: ADME
# Rattus norvegicus [7] = assay: Normalized AUC in rat whole blood at 3 mg/kg, po; type: ADME, organism-based; set-up: dose 3 mg/kg, route oral; conditions: in vivo
# Summary of the method: (§2)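 Rats dosed 3 mg/kg orally and 1 mg/kg intravenously; PK parameters derived from whole-blood concentrations. Normalized oral AUC given in μM·h·kg/mg, clearance in mL/min/kg, plus half-life and oral bioavailability.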
# Rattus norvegicus [8] = assay: Normalized AUC in rat whole blood assessed as 3-(trifluoromethyl)-benzenesulfonamide level at 3 mg/kg, po; type: ADME, organism-based; set-up: dose 3 mg/kg, route oral; conditions: in vivo
# Summary of the method: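 Rats given a single 3 mg/kg oral dose of parent; whole-blood levels of parent and sulfonamide metabolite followed over time, n = 2 rats. Metabolite AUC normalized to dose (μM·h·kg/mg).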
# Rattus norvegicus [9] = assay: Antinociceptive activity in rat inflammatory pain model assessed as reversal of CFA-induced mechanical allodynia at 10 mg/kg, po after 1 hr; type: functional
# Summary of the method: (§3)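 Rats given intraplantar complete Freund's adjuvant in the hind paws to induce inflammatory pain; mechanical allodynia assessed 1 and 3 h after a single oral dose. Percent reversal per rat calculated as (postdose − predose)/(preinjury − predose), averaged over n = 6 rats.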
# Rattus norvegicus [10] = assay: Antinociceptive activity in rat inflammatory pain model assessed as reversal of CFA-induced mechanical allodynia at 30 mg/kg, po after 3 hrs; type: functional; summary of the method: as §3
# Rattus norvegicus [11] = assay: Antinociceptive activity in rat inflammatory pain model assessed as reversal of CFA-induced mechanical allodynia at 30 mg/kg, po after 1 hr; type: functional; summary of the method: as §3
# [12] = Fraction unbound in 100% rat plasma; type: ADME, cell-free
# Summary of the method: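 Unbound fraction measured in 100% rat plasma.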
# Cytochrome P450 3A4 = Cytochrome P450 3A4 (Homo sapiens, UniProt P08684); assay: Inhibition of CYP3A4 (unknown origin); type: ADME
# Chain of Cytochrome P450 3A4 (P08684 whole entry): as the sequence (P08684 whole entry) above
# Rattus norvegicus [13] = assay: Antinociceptive activity in rat inflammatory pain model assessed as reversal of CFA-induced mechanical allodynia at 10 mg/kg, po after 3 hrs; type: functional; summary of the method: as §3
# [14] = Clearance in rat at 3 mg/kg, po and 1 mg/kg, iv; type: ADME, organism-based; conditions: in vivo; summary of the method: as §2
# MDR1 (ABCB1) = MDR1 (ABCB1) (Homo sapiens, UniProt P08183); assay: Activity at human MDR1 expressed in MDCK2 cells assessed as apparent permeability by LC/MS/MS analysis; type: ADME, cell-based, MDCK-II; conditions: MDCK-MDR1
# [15] = Oral bioavailability in rat at 3 mg/kg; type: ADME, organism-based; conditions: in vivo; summary of the method: as §2
# [16] = Half life in rat at 3 mg/kg, po and 1 mg/kg, iv; type: ADME, organism-based; conditions: in vivo; summary of the method: as §2
# Chain of Voltage-dependent N-type calcium channel subunit alpha-1B (Q00975 whole entry): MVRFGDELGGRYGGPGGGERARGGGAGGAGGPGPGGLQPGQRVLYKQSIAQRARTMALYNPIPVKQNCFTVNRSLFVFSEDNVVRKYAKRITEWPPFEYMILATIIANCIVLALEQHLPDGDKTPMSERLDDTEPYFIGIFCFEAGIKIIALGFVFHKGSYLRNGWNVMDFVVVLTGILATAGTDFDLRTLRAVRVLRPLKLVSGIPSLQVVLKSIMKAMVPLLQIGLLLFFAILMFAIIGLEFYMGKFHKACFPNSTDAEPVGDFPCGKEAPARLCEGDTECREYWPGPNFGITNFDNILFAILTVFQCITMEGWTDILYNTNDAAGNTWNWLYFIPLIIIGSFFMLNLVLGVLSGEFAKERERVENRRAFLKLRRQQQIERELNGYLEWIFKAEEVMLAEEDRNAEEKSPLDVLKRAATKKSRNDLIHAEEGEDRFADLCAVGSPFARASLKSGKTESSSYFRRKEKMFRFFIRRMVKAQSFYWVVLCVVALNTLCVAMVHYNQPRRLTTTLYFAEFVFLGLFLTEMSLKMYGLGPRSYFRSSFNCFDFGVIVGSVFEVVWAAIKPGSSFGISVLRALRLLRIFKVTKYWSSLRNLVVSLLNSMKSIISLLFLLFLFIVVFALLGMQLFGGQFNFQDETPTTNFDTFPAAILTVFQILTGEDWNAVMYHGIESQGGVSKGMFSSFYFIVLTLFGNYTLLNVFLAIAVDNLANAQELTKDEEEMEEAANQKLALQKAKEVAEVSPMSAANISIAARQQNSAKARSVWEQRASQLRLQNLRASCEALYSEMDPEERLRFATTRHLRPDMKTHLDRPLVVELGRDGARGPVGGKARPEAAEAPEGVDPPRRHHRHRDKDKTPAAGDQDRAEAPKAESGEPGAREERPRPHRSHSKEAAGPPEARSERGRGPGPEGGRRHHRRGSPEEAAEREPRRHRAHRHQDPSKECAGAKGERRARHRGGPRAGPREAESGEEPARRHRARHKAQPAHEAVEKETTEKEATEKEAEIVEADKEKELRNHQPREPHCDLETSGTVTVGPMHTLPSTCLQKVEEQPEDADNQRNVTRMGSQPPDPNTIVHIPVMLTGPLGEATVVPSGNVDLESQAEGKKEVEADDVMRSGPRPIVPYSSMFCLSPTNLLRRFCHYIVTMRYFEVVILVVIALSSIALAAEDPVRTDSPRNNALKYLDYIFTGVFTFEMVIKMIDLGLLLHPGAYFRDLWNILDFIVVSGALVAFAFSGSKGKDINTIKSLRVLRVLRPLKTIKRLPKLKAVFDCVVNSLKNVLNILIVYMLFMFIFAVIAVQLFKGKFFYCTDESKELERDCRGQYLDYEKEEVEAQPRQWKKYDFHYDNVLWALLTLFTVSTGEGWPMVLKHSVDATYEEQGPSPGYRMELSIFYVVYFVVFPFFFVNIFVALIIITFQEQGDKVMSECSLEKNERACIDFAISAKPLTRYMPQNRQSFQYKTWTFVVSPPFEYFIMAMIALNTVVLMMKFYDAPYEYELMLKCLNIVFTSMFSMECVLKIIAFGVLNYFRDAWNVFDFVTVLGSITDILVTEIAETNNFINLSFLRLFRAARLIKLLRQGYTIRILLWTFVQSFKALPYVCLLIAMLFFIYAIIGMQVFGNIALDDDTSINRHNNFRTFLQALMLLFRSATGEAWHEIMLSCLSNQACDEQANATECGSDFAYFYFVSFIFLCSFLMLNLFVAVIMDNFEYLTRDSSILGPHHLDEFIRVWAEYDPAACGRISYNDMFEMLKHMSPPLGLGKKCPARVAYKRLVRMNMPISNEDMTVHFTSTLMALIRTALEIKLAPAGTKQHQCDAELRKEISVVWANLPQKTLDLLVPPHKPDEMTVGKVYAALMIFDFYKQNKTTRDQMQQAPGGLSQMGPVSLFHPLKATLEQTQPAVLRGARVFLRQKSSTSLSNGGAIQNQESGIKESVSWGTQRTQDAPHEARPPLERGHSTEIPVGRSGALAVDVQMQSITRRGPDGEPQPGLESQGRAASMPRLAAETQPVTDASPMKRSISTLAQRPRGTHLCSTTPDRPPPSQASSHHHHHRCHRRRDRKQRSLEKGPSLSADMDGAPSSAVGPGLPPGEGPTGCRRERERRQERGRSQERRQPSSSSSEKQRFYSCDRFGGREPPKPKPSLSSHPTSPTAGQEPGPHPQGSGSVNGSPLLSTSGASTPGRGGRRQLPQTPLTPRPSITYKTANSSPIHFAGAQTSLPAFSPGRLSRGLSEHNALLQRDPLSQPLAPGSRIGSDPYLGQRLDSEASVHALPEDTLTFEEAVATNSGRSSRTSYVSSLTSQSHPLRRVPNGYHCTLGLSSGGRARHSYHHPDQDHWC
Structure (SMILES),pIC50 [1],inhibition at 10 µM (CYP3A4),pEC50 [2],inhibition at 10 µM (hERG (KCNH2)),"remaining at 1 h, 10 µM [3]","remaining at 1 h, 10 µM [5]",further results
NC(=O)c1ccc(C(=O)N2CCC(N(C3CC3)S(=O)(=O)c3cccc(C(F)(F)F)c3)CC2)c(OC(F)(F)F)c1,6.41,60%,< 5.00,41%,–,–,–
C[C@@H]1[C@H](N(C2CC2)S(=O)(=O)c2cccc(C(F)(F)F)c2)CN1C(=O)c1cc(F)ccc1S(C)(=O)=O (racemic),6.42,–,–,–,–,–,–
CS(=O)(=O)c1cc(C(F)(F)F)ccc1C(=O)N1CCC(N(C2CC2)S(=O)(=O)c2cccc(C(F)(F)F)c2)CC1,7.57,78%,5.37,43%,–,–,–
CS(=O)(=O)c1ccc(C(=O)N2CC(N(C3CC3)S(=O)(=O)c3cccc(C(F)(F)F)c3)C2)c(C(F)(F)F)c1,6.57,–,–,–,78%,72%,Drug metabolism (Liver microsome [4]): 0.45 µM; Drug metabolism (Liver microsome [6]): 0.04 µM
CS(=O)(=O)c1ccc(C(=O)N2CCC3(CCN(S(=O)(=O)c4cccc(C(F)(F)F)c4)CC3)C2)c(C(F)(F)F)c1,6.51,–,–,–,4.2%,3.8%,Drug metabolism (Liver microsome [4]): 5.13 µM; Drug metabolism (Liver microsome [6]): 0.18 µM
CS(=O)(=O)c1cc(C(F)(F)F)ccc1C(=O)N1CCC2(CCN(S(=O)(=O)c3cccc(C(F)(F)F)c3)CC2)C1,7.14,–,–,–,8.5%,12%,AUC/dose (Rattus norvegicus [7]): 0.022 µM·kg·h/mg; AUC/dose (Rattus norvegicus [8]): 218 µM·kg·h/mg
CS(=O)(=O)c1ccc(C(=O)N2CCC(N(C3CC3)S(=O)(=O)c3cccc(C(F)(F)F)c3)CC2)c(F)c1,6.46,–,5.17,78%,–,–,–
CS(=O)(=O)c1ccc(Cl)c(C(=O)N2CCC(N(C3CC3)S(=O)(=O)c3cccc(C(F)(F)F)c3)CC2)c1,6.47,69%,5.57,49%,–,–,–
C[C@H]1[C@H](N(C2CC2)S(=O)(=O)c2cccc(C(F)(F)F)c2)CN1C(=O)c1ccc(S(C)(=O)=O)cc1Cl (racemic),7.32,–,–,–,5.3%,4.7%,AUC/dose (Rattus norvegicus [7]): 0.017 µM·kg·h/mg; Drug metabolism (Liver microsome [4]): 0.83 µM; AUC/dose (Rattus norvegicus [8]): 64 µM·kg·h/mg; Drug metabolism (Liver microsome [6]): 0.11 µM
CC(C)(C1CCN(C(=O)c2cc(F)ccc2S(C)(=O)=O)CC1)S(=O)(=O)c1cccc(C(F)(F)F)c1,6.29,–,5.60,–,64%,68%,Efficacy (Rattus norvegicus [9]): 36%; AUC/dose (Rattus norvegicus [7]): 0.27 µM·kg·h/mg; Efficacy (Rattus norvegicus [10]): 54%; Efficacy (Rattus norvegicus [11]): 57%; fraction unbound [12]: 0.068; pIC50 (Cytochrome P450 3A4): 5.00; Efficacy (Rattus norvegicus [13]): 49%; clearance [14]: 29 mL/min/kg; Papp (MDR1 (ABCB1)): 35 ×10⁻⁶ cm/s; bioavailability [15]: 24%
NC(=O)c1ccc(C(=O)N2CCC(N(C3CC3)S(=O)(=O)c3cccc(C(F)(F)F)c3)CC2)c(C(F)(F)F)c1,6.12,61%,5.72,32%,–,–,–
CC(C)(C1CCN(C(=O)c2ccc(S(C)(=O)=O)cc2OC(F)(F)F)CC1)S(=O)(=O)c1cccc(C(F)(F)F)c1,7.04,–,< 4.52,–,62%,73%,Efficacy (Rattus norvegicus [9]): 21%; AUC/dose (Rattus norvegicus [7]): 0.97 µM·kg·h/mg; fraction unbound [12]: 0.013; Efficacy (Rattus norvegicus [13]): 30%; clearance [14]: 27 mL/min/kg; Papp (MDR1 (ABCB1)): 35 ×10⁻⁶ cm/s; bioavailability [15]: 95%; half-life [16]: 2.3 h
CS(=O)(=O)c1ccc(C(=O)N2CCC(N(C3CC3)S(=O)(=O)c3cccc(C(F)(F)F)c3)CC2)c(OC(F)(F)F)c1,7.32,16%,5.77,63%,–,–,–
CS(=O)(=O)c1ccc(F)cc1C(=O)N1CCC(N(C2CC2)S(=O)(=O)c2cccc(C(F)(F)F)c2)CC1,–,75%,–,–,–,–,Efficacy (Rattus norvegicus [9]): 43%; Drug metabolism (Liver microsome [4]): 0.03 µM; Efficacy (Rattus norvegicus [13]): 38%; Drug metabolism (Liver microsome [6]): 0.01 µM
CS(=O)(=O)c1ccc(C(=O)N2CCC(CS(=O)(=O)c3cccc(C(F)(F)F)c3)CC2)c(OC(F)(F)F)c1,6.44,–,–,–,–,–,–
